Calls of active or inactive are those of the source.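 The calls were made as follows, unless noted: active = viability at or below 30% in both replicate assays; inconclusive = viability at or below 30% in just one of the two assays; inactive = the rest.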
Assays:
[1] = SK-BR-3 cell growth inhibitors, pilot screen, 24 h, human (AID 572;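 active = viability at or below 10% of carrier control in both of two separate runs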;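 also: compound exposure lasted between 18 and 24 h rather than exactly 24 h; 100% = carrier-treated control wells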); settings: SK-BR-3 viability, CellTiter-Glo luminescence, at 10 µM, stronger effect = lower value
[2] = HUVEC growth inhibition – cell-based, human, primary screen (AID 575); settings: HUVEC proliferation, CellTiter-Glo luminescence, 72 h; at 10 µM; stronger effect = lower value;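 also: 100% = median of untreated cell wells with 0.1% DMSO on each plate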
In short: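 material = primary HUVEC, no more than 12 passages | input = 1250 cells per well | controls = vehicle and MePR control wells | measured by = CTG luminescence | times = 72 h compound incubation | format = collagen-coated 384-well format | read-out = % viability vs DMSO wells | doses = single 10 µM dose, 0.1% DMSO, from 5x medium stock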

[3] = growth inhibitors of H69AR lung tumor, primary screen, human, duplicate replicates (AID 580;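 active = viability at or under a set limit in both replicates, limit being median viability minus 3 SD, cut at about 48% in these data, passing the limit was not always enough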;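 also: 100% = mean luminescence of untreated wells and 0% = no signal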); settings: H69AR lung tumor cells viability, ATP luminescence, 72 h; at 10 µM; stronger effect = lower value
[4] = reversal of MRP1-mediated doxorubicin resistance, pilot screen, H69AR cells, doxorubicin co-treatment (AID 601;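 active = viability loss from added drug above about 55%, and viability with drug at most 40%, in both replicates, limit read from the data, passing the limit was not always enough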); settings: CellTiter-Glo, 72 h, at 10 µM; for differential viability (reversal): stronger effect = higher value
[5] = 384-well plate pilot, post-Golgi transport modulator project, inhibition of yeast transport mutant growth (AID 636; in the data active = inhibition above about 31%); settings: absorbance 615 nm, about 18 h, stronger effect = higher value
[6] = growth suppression of yeast trafficking mutant, preliminary HTS, modulators of trafficking downstream of Golgi apparatus project, 1536-format plate, OD 615 nm (AID 637; in the data active = inhibition above about 30%); settings: yeast transport mutant growth, absorbance 615 nm, 18 h; stronger effect = higher value
[7] = H69AR cells + 2 uM doxorubicin, measured here: viability with 2 uM doxorubicin, stronger effect = lower value
[8] = H69AR cells, compound alone cytotoxicity

Row | Compound | viability [1] | viability [2] | viability [3] | differential viability (reversal) ([4]; H69AR cells + 2 uM doxorubicin) | viability [4, 7] | viability [4, 8] | inhibition [5] | inhibition [6]
1 | Cc1ccccc1C(=O)NC1CCN(Cc2nnnn2CCc2ccccc2)CC1 | 124% (inactive) | 112% (inactive) | 86.8% (inactive) | -4.45% (inactive) | 91.3% | 86.8% | -5.19% (inactive) | 7.05% (inactive)
2 | O=C(NCCCN1CCCC1=O)c1cccnc1 | 135% (inactive) | 113% (inactive) | 89.2% (inactive) | 0.48% (inactive) | 88.7% | 89.2% | -4.25% (inactive) | 3.09% (inactive)
3 | O=C(CSc1oc(-c2ccco2)nc1S(=O)(=O)c1ccccc1)NCC1CCCO1 (stereo not drawn) | 97% (inactive) | 99.7% (inactive) | 86.5% (inactive) | 5.96% (inactive) | 80.5% | 86.5% | 4.66% (inactive) | -0.16% (inactive)
4 | CC1Oc2ccccc2N(Cc2ccccc2Cl)C1=O (stereo not drawn) | 77% (inactive) | 110% (inactive) | 89.1% (inactive) | 11.3% (inactive) | 77.8% | 89.1% | -5.34% (inactive) | 2% (inactive)
5 | Cc1cccc(-n2nnnc2SCc2csc(-c3ccccc3)n2)c1 | 95% (inactive) | 101% (inactive) | 93.9% (inactive) | 5.89% (inactive) | 88% | 93.9% | 6.44% (inactive) | 2.58% (inactive)
6 | Cc1nn(Cc2ccccc2)c2c1C(c1ccncc1)C(C#N)=C(N)O2 (stereo not drawn) | 96% (inactive) | 86% (inactive) | 85% (inactive) | -2.68% (inactive) | 87.7% | 85% | -4.8% (inactive) | -3.27% (inactive)
7 | CNC[C@H](O)c1cccc(O)c1 | 131% (inactive) | 93.7% (inactive) | 92.5% (inactive) | 7.67% (inactive) | 84.8% | 92.5% | -1.56% (inactive) | 2.5% (inactive)
8 | Cc1cc(C(=O)Nc2nnc(C(F)(F)F)s2)no1 | 98% (inactive) | 107% (inactive) | 105% (inactive) | 5.13% (inactive) | 99.8% | 105% | -7.4% (inactive) | 0.32% (inactive)
9 | O=C(O)c1ccc(COc2ccc(Cl)cc2)o1 | 92% (inactive) | 84.7% (inactive) | 98.1% (inactive) | 9.97% (inactive) | 88.1% | 98.1% | -0.26% (inactive) | -2.13% (inactive)
10 | N#CCC(=O)Nc1ncn(Cc2ccccc2Cl)n1 | 95% (inactive) | 105% (inactive) | 95.2% (inactive) | -10.4% (inactive) | 106% | 95.2% | -4.52% (inactive) | 3.82% (inactive)
11 | CCOc1ccc(NS(=O)(=O)c2ccc(OCC(=O)N3CCCC3)cc2)cc1 | 92% (inactive) | 102% (inactive) | 88.7% (inactive) | 3.44% (inactive) | 85.2% | 88.7% | 1.51% (inactive) | -4.84% (inactive)
12 | CCC(C(=O)OCCN(CC)CC)c1ccccc1 (stereo not drawn) | 114% (inactive) | 86.8% (inactive) | 86.7% (inactive) | -0.8% (inactive) | 87.5% | 86.7% | -1.56% (inactive) | 2.33% (inactive)
13 | O=C(O)Cc1ccccc1C(=O)O | 120% (inactive) | 92.2% (inactive) | 95.1% (inactive) | -0.3% (inactive) | 95.4% | 95.1% | -6.85% (inactive) | 1.29% (inactive)
14 | CCCCc1ccc(NC(=O)N[C@H](C(=O)O)C(C)C)cc1 | 119% (inactive) | 82.6% (inactive) | 95% (inactive) | -0.205% (inactive) | 95.2% | 95% | -2.05% (inactive) | -5.32% (inactive)
15 | COc1ccc(-c2oc3ncn(CCN4CCOCC4)c(=N)c3c2-c2ccc(OC)cc2)cc1 | 82% (inactive) | 88.9% (inactive) | 24% (active) | 2.45% (inactive) | 21.5% | 24% | -4.73% (inactive) | -2.55% (inactive)
16 | COc1cc2c3c(c1)/C(=C1/SC(NC(C)=O)=NC1=O)C(=O)N3C(C)(C)C=C2C | 91% (inactive) | 54.8% (inactive) | 72.2% (inactive) | -7.9% (inactive) | 80.2% | 72.2% | -10% (inactive) | -1.77% (inactive)
17 | O=C(NCN1CCCCC1)c1cccnc1 | 134% (inactive) | 102% (inactive) | 106% (inactive) | -0.935% (inactive) | 107% | 106% | -3.9% (inactive) | 6.07% (inactive)
18 | Cc1cc(NS(=O)(=O)c2ccc(NC(=O)COc3ccc(Cl)cc3)cc2)no1 | 100% (inactive) | 107% (inactive) | 84.1% (inactive) | -1.13% (inactive) | 85.2% | 84.1% | -9.32% (inactive) | -5.27% (inactive)

Row | Compound | viability [1] | viability [2] | viability [3] | differential viability (reversal) ([4]; H69AR cells + 2 uM doxorubicin) | viability [4, 7] | viability [4, 8] | inhibition [5] | inhibition [6]
19 | Cc1cc(=O)n2nc(N3CCC(C(=O)N4CCN(Cc5ccccc5)CC4)CC3)sc2n1 | 97% (inactive) | 108% (inactive) | 91.1% (inactive) | 7.01% (inactive) | 84.1% | 91.1% | -3.24% (inactive) | -1.27% (inactive)
20 | O=C(Nc1nnc(SCC(=O)N2CCCCC2)s1)C1CCCCC1 | 81% (inactive) | 103% (inactive) | 101% (inactive) | 12.6% (inactive) | 88.8% | 101% | -2.13% (inactive) | 0.73% (inactive)
21 | CC1C/C=C/C=C/C=C/C=C/C(O[C@@H]2O[C@H](C)[C@@H](O)[C@H](N)[C@@H]2O)CC2OC(O)(CC(O)CC3OC3/C=C/C(=O)O1)CC(O)C2C(=O)O (stereo partly drawn) | 121% (inactive) | 99.7% (inactive) | 92.3% (inactive) | 8.26% (inactive) | 84.1% | 92.3% | 2.6% (inactive) | -2.67% (inactive)
22 | CCN(CC)CCOC(=O)C(c1ccccc1)c1ccccc1 | 81% (inactive) | 81.1% (inactive) | 101% (inactive) | 7.5% (inactive) | 93.2% | 101% | -4.81% (inactive) | 1.67% (inactive)
23 | Cc1[nH]c2ccc(F)cc2c(=O)c1SC(F)(F)C(F)C(F)(F)F (stereo not drawn) | 72% (inactive) | 92.5% (inactive) | 83.3% (inactive) | -14.3% (inactive) | 97.6% | 83.3% | -5.95% (inactive) | -5.27% (inactive)
24 | CN(C)c1ccc(NC(=O)Nc2cccc(Cl)c2)cc1 | 83% (inactive) | 99.9% (inactive) | 88.7% (inactive) | 3.98% (inactive) | 84.7% | 88.7% | -6.71% (inactive) | 4.55% (inactive)
25 | COCCn1nnnc1C(c1ccccc1OC)N1CCc2ccccc2C1 (stereo not drawn) | 119% (inactive) | 103% (inactive) | 82.1% (inactive) | -6.74% (inactive) | 88.8% | 82.1% | -8.24% (inactive) | -6.36% (inactive)
26 | CCOC(=O)C1/C(=N\O)CC(C)(O)C(C(=O)OCC)C1c1ccc(N(C)C)cc1 (stereo not drawn) | 72% (inactive) | 96.9% (inactive) | 87.5% (inactive) | -13.3% (inactive) | 101% | 87.5% | 1.64% (inactive) | 5.48% (inactive)
27 | O=C(CNC(=O)c1cc2ccccc2o1)NCc1cccs1 | 122% (inactive) | 80.8% (inactive) | 84.4% (inactive) | -4.37% (inactive) | 88.8% | 84.4% | 0.26% (inactive) | 5.74% (inactive)
28 | Cc1cc2ccccc2c(=O)n1CC(=O)N(C)c1ccc(F)cc1 | 102% (inactive) | 84.2% (inactive) | 102% (inactive) | 2.95% (inactive) | 98.9% | 102% | -2.3% (inactive) | -2.73% (inactive)
29 | O=C(c1ccco1)N1CCN(c2nc(C(F)(F)F)nc3c2nnn3Cc2ccccc2)CC1 | 133% (inactive) | 69.2% (inactive) | 73.3% (inactive) | -2.53% (inactive) | 75.8% | 73.3% | -9.45% (inactive) | -0.16% (inactive)
30 | CCSC(SCC)[C@H](O)[C@@H](O)[C@H](O)[C@H](O)CO | 103% (inactive) | 104% (inactive) | 101% (inactive) | 6.02% (inactive) | 94.8% | 101% | -5.19% (inactive) | 0% (inactive)
31 | CC(=O)N1CCc2cc(S(=O)(=O)NCCC(=O)NC3CCCc4ccccc43)ccc21 (stereo not drawn) | 113% (inactive) | 112% (inactive) | 88.9% (inactive) | -1.16% (inactive) | 90% | 88.9% | -4% (inactive) | -3.27% (inactive)
32 | COC(=O)c1ccc(COc2ccc(C3C4=C(CCCC4=O)Nc4onc(C)c43)cc2)cc1 (stereo not drawn) | 104% (inactive) | 82.3% (inactive) | 94.7% (inactive) | 2.04% (inactive) | 92.7% | 94.7% | -5.19% (inactive) | -3.93% (inactive)
33 | CCOc1ccc(NC(=O)CSc2nc3cccnc3n2CC)cc1 | 103% (inactive) | 114% (inactive) | 81.4% (inactive) | -0.765% (inactive) | 82.2% | 81.4% | -3.77% (inactive) | 4.1% (inactive)
34 | Cn1nc(C(C)(C)C)cc1C(=O)NCc1ccc(N2CCCC2=O)cc1 | 87% (inactive) | 15.1% (active) | 99% (inactive) | -3.59% (inactive) | 103% | 99% | -5.34% (inactive) | 0.91% (inactive)
35 | CC1(C)O[C@@H]2C[C@H]3[C@@H]4C[C@H](F)C5=CC(=O)CC[C@]5(C)[C@H]4[C@@H](O)C[C@]3(C)[C@]2(C(=O)CO)O1 | 104% (inactive) | 107% (inactive) | 95.2% (inactive) | -2.5% (inactive) | 97.7% | 95.2% | -5.45% (inactive) | -0.5% (inactive)
36 | CCOCCCNC(=O)C1CCC(CNS(=O)(=O)c2cccc3nsnc23)CC1 (stereo not drawn) | 102% (inactive) | 84.6% (inactive) | 88.3% (inactive) | -5.31% (inactive) | 93.6% | 88.3% | 0% (inactive) | -4.92% (inactive)
